Only some compounds are listed: those with a hit (about 2.4% of all), similar ones and a draw of the others.
Apaf-1 inh – human Apaf-1 inhibition | reconstituted apoptosome caspase-3 activity, DEVD-Rh110 fluorescence | inhibition, % at 20 µM | 330,000 tested, 0.71% active | AID 489030; active = inhibition of at least 40% at 20 µM;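 note: plate controls were DMSO wells for no effect and DEVD-CHO caspase inhibitor wells for full effect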
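Assay system: Apoptosome proteins | Medium: pH 7.5 Hepes buffer with CHAPS, BSA, DTT | Also added: Cytochrome c and DEVD-Rh110 substrate | Times: 30 min plus 50 min, RT | Detection: Rhodamine 110 fluorescence at Ex 480/Em 540 nm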
PAD4 inh – blocks human protein arginine deiminase 4. Q9UM07. recombinant PAD4, RCA probe fluorescence polarization. inhibition, % at 6.36 µM. 330,000 tested, 0.41% active. AID 485272;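 active = percent inhibition above a cutoff equal to the mean of all tested compounds plus 3 SD, cut at about 15% in these data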;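 note: 0% = PAD4 with RCA probe and DMSO and 100% = probe without PAD4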
Target sequence (Q9UM07 whole entry, looked up): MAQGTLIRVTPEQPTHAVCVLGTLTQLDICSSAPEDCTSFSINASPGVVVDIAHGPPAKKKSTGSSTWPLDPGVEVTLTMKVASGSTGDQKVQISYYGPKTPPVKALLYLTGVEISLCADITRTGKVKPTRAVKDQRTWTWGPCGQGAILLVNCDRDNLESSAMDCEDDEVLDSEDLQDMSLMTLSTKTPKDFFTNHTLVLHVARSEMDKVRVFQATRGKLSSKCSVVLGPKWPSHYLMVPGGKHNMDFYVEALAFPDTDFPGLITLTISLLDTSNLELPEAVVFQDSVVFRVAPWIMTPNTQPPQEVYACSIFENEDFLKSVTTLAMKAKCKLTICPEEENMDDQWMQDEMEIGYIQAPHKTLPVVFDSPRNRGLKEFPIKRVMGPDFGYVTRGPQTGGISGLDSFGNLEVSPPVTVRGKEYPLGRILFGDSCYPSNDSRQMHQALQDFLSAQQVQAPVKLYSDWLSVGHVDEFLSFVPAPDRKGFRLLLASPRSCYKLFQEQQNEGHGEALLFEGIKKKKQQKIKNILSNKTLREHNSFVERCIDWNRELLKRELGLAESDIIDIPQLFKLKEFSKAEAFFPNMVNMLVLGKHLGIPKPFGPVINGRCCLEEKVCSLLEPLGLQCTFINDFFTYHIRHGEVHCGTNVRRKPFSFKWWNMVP
GSTO1 counter – blocks human GSTO1 in RBBP9 counter-screen; P78417; recombinant GSTO1, activity-based probe fluorescence polarization; inhibition, % at 5.96 µM; 300,000 tested, 1.1% active;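 active = inhibition above the campaign mean inhibition plus 3 SD, cut at about 35% in these data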;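 note: 0% = GSTO1-1 with DMSO and 100% = wells lacking GSTO1-1 enzyme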
TDP2 inh – TDP2 (human) inhibition, absorbance primary screen; 370,000 tested, 0.34% active; inhibition, % at 12.8 µM; AID 720702; recombinant TDP2, T5PNP hydrolysis, p-nitrophenol absorbance 415 nm;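 active = inhibition above the mean of all tested compounds plus 3 SD, set per campaign, cut at about 25% in these data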;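 note: 0% = DMSO with enzyme and 100% = buffer with substrate but no TDP2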
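Read-out basis: percent inhibition. System: recombinant human TDP2. Buffer or medium: Mg2+-containing Tris-HCl buffer, pH 7.5. Repeats: single replicate. Timing: reaction 2 h, 37 °C. Benchmarks: high control without enzyme, low control DMSO plus TDP2. Probe or stimulus: 5 mM T5PNP. Doses: 12.8 µM only. Measured by: epi absorbance of p-nitrophenol freed from T5PNP by hydrolysis.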
SIAE primary – human SIAE inhibition, primary screen; 370,000 tested, 0.69% active; inhibition, % at 9.66 µM; Q9HAT2; SIAE FP-Rh probe binding, fluorescence polarization;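 active = inhibition above a cutoff: mean of compounds within the control limits plus 3 SD of those, cut at about 17% in these data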;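 note: 0% = plate median of compound wells and 100% = probe without SIAE protein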
TCR-CD3 inh – blocks the human TCR-CD3 interaction. 360,000 tested, 0.37% active. TAMRA-labeled TCR probe fluorescence, biochemical. inhibition, % at 9.4 µM. AID 651800; in the data active = inhibition above about 19%;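 note: recombinant mutant TCR 2C K166C tagged with TAMRA read by polarization; 0% = receptor in buffer alone and 100% = receptor with positive control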
GSTO1 inh conf – GSTO1 (human) inhibition, confirmation; inhibition, % at 5.96 µM; 2,400 tested, 54% active; shares compounds with GSTO1 counter; recombinant GSTO1, probe fluorescence polarization;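 active = inhibition above the primary screen's cutoff, its mean inhibition plus 3 SD, cut at about 35% in these data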;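 note: loss of polarization as inhibitors block binding of rhodamine sulfonate ester activity probe; 0% = GSTO1 with DMSO and 100% = wells lacking GSTO1 enzyme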
GSTO1 recomb ABPP – inhibitors of recombinant human GSTO1; 130 tested, 30% active; inhibition, % at 1 µM; shares compounds with GSTO1 counter; AID 463110; gel ABPP SE-Rh probe fluorescence;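 active = inhibition of the enzyme GSTO1 above about 75%, limit read from the data; inactive = inhibition below that limit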
Active calls of the source: *; . = no result shown.

SMILES	Apaf-1 inh	PAD4 inh	GSTO1 counter	TDP2 inh	SIAE primary	TCR-CD3 inh	GSTO1 inh conf	others
CCOC(=O)C1=C(O)c2ccccc2C(=O)/C1=C\c1ccc(CC)cc1	.	-42	31	.	.	.	.
Cc1ccc(N=Cc2nc(/C=C/c3cccc([N+](=O)[O-])c3)oc2O)cc1	1	0	8	3	-2	-6	.
CCc1cc(Cn2nc(-c3ccccc3)cc2C(=O)NCc2cccs2)on1	16	-16	-13	2	-54	13	.
COc1ccc(NC(=O)c2ccc(Br)o2)cc1	-8	-3	4	5	5	-8	.
COc1ccc(Br)cc1-c1nc(CCl)cs1	9	2	72*	-4	-4	0	97*	GSTO1 recomb ABPP=53
N#Cc1nc(COc2ccccc2F)oc1NCCc1ccccc1	9	1	43*	2	-2	7	18
COc1cc(OC)c(OC)cc1/C=N/Nc1nc2ccccc2[nH]1	1	3	8	-1	8	1	.
O=C(CNC(=O)c1ccc(Cl)cc1)N/N=C/c1cccnc1	-21	-3	6	-12	8	2	.
C=CCOC(=O)C1=C(C)NC(SCC(=O)N(CC)CC)=C(C#N)C1c1ccccc1 (stereo not drawn)	31	0	3	3	4	7	.
Oc1c(C=NCc2ccc(F)cc2)[nH]c2ccc(Br)c(Cl)c12	31	-17	48*	7	-2	1	9
CCOC(=O)NC1(Nc2cccc(Cl)c2)Oc2ccccc2O1	.	0	56*	-1	12	6	4
Cn1c(SCCOc2ccccc2Cl)nnc1-c1cccs1	-1	-5	4	0	2	3	.
CCNCC(=O)N1c2ccccc2CCc2ccc(NC(C)=O)cc21	3	-1	-2	3	9	-5	.
C=CCn1c(SCC(=O)c2ccc(O)c(O)c2)nnc1-c1ccccc1OC	9	6	41*	-8	4	5	8
C=CCN(CC=C)C(=O)C1c2ccccc2Oc2ccccc21	.	.	.	-6	-4	7	.
NC(CO)C(=O)NNCc1ccc(O)c(O)c1O (stereo not drawn)	51*	-11	88*	-5	13	16	72*
Cc1ccc(NC2=C(Cl)C(=O)c3ccccc3C2=O)cc1	.	2	85*	8	10	0	85*
CN(C)c1cc[n+](CC[n+]2ccc(N(C)C)cc2)cc1	1	-5	-1	5	2	-5	.
CCOC(=O)c1ccc(N2C(=O)C3ON(c4ccccc4)C(c4ccco4)C3C2=O)cc1 (stereo not drawn)	4	-1	4	.	.	.	.
Cn1nc(-c2ccc(Cl)cc2)nc2c(=O)n(C)c(=O)nc1-2	99*	75*	91*	.	.	.	92*
Cc1ccc(S(=O)(=O)Oc2ccc(/C=N/N=C3/NC(=O)C(CC(=O)O)S3)cc2)cc1 (stereo not drawn)	7	.	.	7	8	8	.
Cc1nn(-c2ccccc2)c2c1C(c1ccco1)C(C#N)=C(N)O2 (stereo not drawn)	20	-8	41*	9	6	3	10
O=C(Oc1cccc(OC(=O)c2ccco2)c1)c1ccco1	3	.	.	2	1	-8	.
CCOc1ccc(-n2c(C)cc(/C=N\NC(=O)CC(=O)NC3CCCCC3)c2C)cc1	19	-8	3	-2	4	11	.
Cn1c2ccc(Cl)cc2c2nc3ccccc3nc21	23	-1	76*	5	-14	3	-4
COc1ccccc1N(C(=O)CCl)c1cn(C(C)=O)c2ccccc12	-14	4	71*	9	2	-2	79*	GSTO1 recomb ABPP=14
CCOC(=O)c1cc(-c2cccc([N+](=O)[O-])c2)nc2[nH]c(=O)[nH]c(=O)c12	10	-3	30	14	5	-3	.
Cc1ccc(S(=O)(=O)N(C(=O)c2ccncc2)c2ccc(OC(=O)c3ccncc3)c3ccccc23)cc1	2	-7	43*	11	8	8	3

Source: PubChem (several laboratories)
